The text below walks through data of publication PMC10973196 (Saudi Pharmaceutical Journal : SPJ, 2024).

In brackets after ≈: the same amount, converted by molar mass. Where only a bound is given, the exact number is not on record here.

One data set relates to lung cancer cell (A549). The experiment in a line: Cell viability. As to conditions: Homo sapiens, A549, 48 h, read-out: IC50, cytotoxic activity. The format is cell-based. In outline: (§1)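 Cells were seeded in 96-well plates, grown for 24 h, then exposed to test compounds at various concentrations for 48 h. MTT solution (5 mg/mL) was added for 2–4 h at 37 °C, and formazan absorbance was read at 570 nm. Viability was expressed as treated/untreated absorbance ×100, and IC50 was fitted from viability dose-response curves.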

Data set [1] concerns the target SARS-CoV-2 main protease (Mpro) (Severe acute respiratory syndrome coronavirus 2, UniProt P0DTD1). The data set can be described thus: biochemical.
Another data set can be described thus: Cell viability. The following applies: human, normal HUVEC cells. Type of data set: cell-based. In outline: as §1

Broadly, the IC50 is the midpoint of a concentration-inhibition curve. As for `C[C@@H]1O[C@@H](Oc2cc3c(=O)oc4c(O)c(O)cc5c(=O)oc(c2O)c3c45)[C@H](O)[C@H](O)[C@H]1O` [Compound 10, ellagic acid-2-O-α-L-rhamnopyranoside (eschweilenol C)], the IC50 is more than 100 µg/mL in the data set on lung cancer cell (A549) and 22.3 µM in data set [1]. In “Cell viability”, the half-inhibitory concentration (IC50) at 48 h is more than 100 µg/mL.

As for `O=c1cc(-c2ccc(O)cc2)oc2cc(O)c([C@@H]3O[C@H](CO)[C@@H](O)[C@H](O)[C@H]3O)c(O)c12` [Compound 14, apigenin-6-C-β-D-glucoside (isovitexin)], the IC50 is more than 100 µg/mL in the data set on lung cancer cell (A549) and 21.7 µM in data set [1]. The 50% inhibitory concentration (IC50) at 48 h in “Cell viability” is more than 100 µg/mL.

For the molecule `COc1cccc2c1C(=O)c1c(O)c3c(c(O)c1C2=O)C[C@@](O)(C(=O)CO)C[C@@H]3O[C@H]1C[C@H](N)[C@H](O)[C@H](C)O1` [Doxorubicin, reference compound], the IC50 in the data set on lung cancer cell (A549) is 1.45 ± 0.05 µg/mL (≈ 2.67 µM). This molecule came in with an IC50 at 48 h in “Cell viability” of 2.5 ± 0.1 µg/mL (≈ 4.6 µM).
